Reference: ChEMBL document CHEMBL3400013, “Synthesis and biological activity evaluation of hydrazone derivatives based on a Tröger's base skeleton” (Bioorg Med Chem, 2015)
Calls of active or inactive are those of the source. The calls are words filed in the database; no cut-off is given here.

Columns and labels:
[1] = system: Nucleic Acid; experiment: Binding affinity to DNA (unknown origin) assessed as DNA intercalation by UV-visible spectrophotometry in presence of Fe3+; format: nucleic-acid assay
[2] = system: Nucleic Acid; experiment: Binding affinity to DNA (unknown origin) assessed as DNA intercalation by UV-visible spectrophotometry in presence of Ni2+; format: nucleic-acid assay
[3] = system: Nucleic Acid; experiment: Binding affinity to DNA (unknown origin) assessed as DNA intercalation by UV-visible spectrophotometry in presence of Zn2+; format: nucleic-acid assay
[4] = system: BJ; experiment: Selectivity index, ratio of IC50 for human BJ cells to IC50 for human CCRF-CEM cells; format: functional; details: pooled result: one value given for 2 cell lines, strains, targets or settings
[5] = system: BJ; experiment: Selectivity index, ratio of IC50 for human BJ cells to IC50 for human CEM-DNR cells; format: functional
[6] = system: CEM-DNR; experiment: Selectivity index, ratio of IC50 for human MRC5 cells to IC50 for human CEM-DNR cells; format: functional
[7] = system: BJ; experiment: Selectivity index, ratio of IC50 for human BJ cells to IC50 for human K562 cells; format: functional
[8] = system: K562; experiment: Selectivity index, ratio of IC50 for human MRC5 cells to IC50 for human K562 cells; format: functional
[9] = system: BJ; experiment: Selectivity index, ratio of IC50 for human BJ cells to IC50 for human K562-TAX cells; format: functional
[10] = system: MRC5; experiment: Selectivity index, ratio of IC50 for human MRC5 cells to IC50 for human K562-TAX cells; format: functional
[11] = system: A549; experiment: Selectivity index, ratio of IC50 for human BJ cells to IC50 for human A549 cells; format: functional
[12] = system: A549; experiment: Selectivity index, ratio of IC50 for human MRC5 cells to IC50 for human A549 cells; format: functional
[13] = system: BJ; experiment: Selectivity index, ratio of IC50 for human BJ cells to IC50 for human HCT116 cells; format: functional
[14] = system: HCT-116; experiment: Selectivity index, ratio of IC50 for human MRC5 cells to IC50 for human HCT116 cells; format: functional
[15] = system: BJ; experiment: Selectivity index, ratio of IC50 for human BJ cells to IC50 for human p53-/- HCT116 cells; format: functional
[16] = system: HCT-116; experiment: Selectivity index, ratio of IC50 for human MRC5 cells to IC50 for human p53-/- HCT116 cells; format: functional
[17] = system: CCRF-CEM; experiment: Cytostatic activity against human CCRF-CEM cells after 72 hrs by MTT assay; format: functional, cell-based
How it was run: (§1)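 Cells were seeded at 25,000–30,000 per well and pre-incubated for 24 h at 37°C in 5% CO2. Four-fold compound dilutions were added in duplicate and incubated for 72 h. MTT was added for 1–4 h, and formazan was dissolved in 10% aq SDS (pH 5.5) overnight at 37°C. OD was read at 540 nm. IC50 came from dose-response curves, mean ± SD of eight independent experiments.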

[18] = Cytostatic activity against human CEM-DNR cells after 72 hrs by MTT assay; format: functional, cell-based; how it was run: as §1
[19] = system: K562; experiment: Cytostatic activity against human K562 cells after 72 hrs by MTT assay; format: functional, cell-based; details: K562, 72 h; how it was run: as §1
[20] = Cytostatic activity against human K562-TAX cells after 72 hrs by MTT assay; format: functional, cell-based; how it was run: as §1
[21] = system: A549; experiment: Cytostatic activity against human A549 cells after 72 hrs by MTT assay; format: functional, cell-based; details: A549, 72 h; how it was run: as §1
[22] = Cytostatic activity against human HCT116 cells after 72 hrs by MTT assay; format: functional, cell-based; details: HCT-116, 72 h; how it was run: as §1
[23] = Cytostatic activity against human p53-/- HCT116 cells after 72 hrs by MTT assay; format: functional, cell-based; details: HCT-116, 72 h; how it was run: as §1
[24] = system: BJ; experiment: Cytostatic activity against human BJ cells after 72 hrs by MTT assay; format: ADME, cell-based; how it was run: as §1
[25] = system: MRC5; experiment: Cytostatic activity against human MRC5 cells after 72 hrs by MTT assay; format: ADME, cell-based; details: MRC5, 72 h; how it was run: as §1
[26] = system: Enterococcus faecalis; experiment: Antimicrobial activity against Enterococcus faecalis CCM 4224 up to 200 uM after 24 to 48 hrs by broth microdilution method; format: functional, organism-based
[27] = system: Staphylococcus aureus; experiment: Antimicrobial activity against Staphylococcus aureus CCM 3953 up to 200 uM after 24 to 48 hrs by broth microdilution method; format: functional, organism-based
[28] = system: Escherichia coli; experiment: Antimicrobial activity against Escherichia coli CCM 3954 up to 200 uM after 24 to 48 hrs by broth microdilution method; format: functional, organism-based
[29] = system: Pseudomonas aeruginosa; experiment: Antimicrobial activity against Pseudomonas aeruginosa CCM 395 up to 200 uM after 24 to 48 hrs by broth microdilution method; format: functional, organism-based
[30] = system: Staphylococcus aureus; experiment: Antimicrobial activity against methicillin-resistant Staphylococcus aureus MRSA 4591 up to 200 uM after 24 to 48 hrs by broth microdilution method; format: functional, organism-based
[31] = system: Staphylococcus haemolyticus; experiment: Antimicrobial activity against methicillin-resistant Staphylococcus haemolyticus A1/16568 up to 200 uM after 24 to 48 hrs by broth microdilution method; format: functional, organism-based
[32] = system: Escherichia coli; experiment: Antimicrobial activity against multidrug-resistant Escherichia coli C/16702 up to 200 uM after 24 to 48 hrs by broth microdilution method; format: functional, organism-based
[33] = system: Pseudomonas aeruginosa; experiment: Antimicrobial activity against multidrug-resistant Pseudomonas aeruginosa A/16575 up to 200 uM after 24 to 48 hrs by broth microdilution method; format: functional, organism-based
[34] = system: Candida albicans; experiment: Antifungal activity against Candida albicans up to 200 uM after 24 to 48 hrs by broth microdilution method; format: functional, organism-based
[35] = system: Pichia kudriavzevii; experiment: Antifungal activity against Candida crusei up to 200 uM after 24 to 48 hrs by broth microdilution method; format: functional, organism-based
[36] = system: Candida tropicalis; experiment: Antifungal activity against Candida tropicalis up to 200 uM after 24 to 48 hrs by broth microdilution method; format: functional, organism-based
[37] = system: Candida parapsilosis; experiment: Antifungal activity against Candida parapsilosis up to 200 uM after 24 to 48 hrs by broth microdilution method; format: functional, organism-based
[38] = Metal chelating activity of the compound assessed as formation of Co2+ complex by UV-vis spectrometry; format: physicochemical
[39] = Metal chelating activity of the compound assessed as formation of Cu2+ complex by UV-vis spectrometry; format: physicochemical
[40] = Metal chelating activity of the compound assessed as formation of Fe3+ complex by UV-vis spectrometry; format: physicochemical
[41] = Metal chelating activity of the compound assessed as formation of Ni2+ complex by UV-vis spectrometry; format: physicochemical
[42] = Metal chelating activity of the compound assessed as formation of Zn2+ complex by UV-vis spectrometry; format: physicochemical
[43] = Metal chelating activity of the compound assessed as formation of Ca2+ complex by UV-vis spectrometry; format: physicochemical
[44] = Metal chelating activity of the compound assessed as formation of Mg2+ complex by UV-vis spectrometry; format: physicochemical
[45] = Metal chelating activity of the compound assessed as formation of Fe2+ complex by UV-vis spectrometry; format: physicochemical
[46] = Metal chelating activity of the compound assessed as formation of Mn2+ complex by UV-vis spectrometry; format: physicochemical
[47] = Metal chelating activity of the compound assessed as formation of Cr3+ complex by UV-vis spectrometry; format: physicochemical
[48] = system: Nucleic Acid; experiment: Binding affinity to DNA (unknown origin) assessed as DNA intercalation by UV-visible spectrophotometry; format: nucleic-acid assay
[49] = system: Nucleic Acid; experiment: Binding affinity to DNA (unknown origin) assessed as DNA intercalation by UV-visible spectrophotometry in presence of Co2+; format: nucleic-acid assay
[50] = system: Nucleic Acid; experiment: Binding affinity to DNA (unknown origin) assessed as DNA intercalation by UV-visible spectrophotometry in presence of Cu2+; format: nucleic-acid assay

## O=C(N/N=C/c1cc(Cl)ccc1O)c1ccc2c3c(ccc2c1)N1Cc2c(ccc4cc(C(=O)N/N=C/c5cc(Cl)ccc5O)ccc24)N(C3)C1
[1]
  Activity: Active
[2]
  Activity: Active
[3]
  Activity: Active
[4]
  Ratio IC50: 2.4
[5]
  Ratio IC50: 1
[6]
  Ratio IC50: 1
[7]
  Ratio IC50: 1
[8]
  Ratio IC50: 1
[9]
  Ratio IC50: 1
[10]
  Ratio IC50: 1
[11]
  Ratio IC50: 1
[12]
  Ratio IC50: 1
[13]
  Ratio IC50: 1
[14]
  Ratio IC50: 1
[15]
  Ratio IC50: 1
[16]
  Ratio IC50: 1
[17]
  IC50: 42.1 µM
[18]
  IC50: > 100 µM
[19]
  IC50: > 100 µM
[20]
  IC50: > 100 µM
[21]
  IC50: > 100 µM
[22]
  IC50: > 100 µM
[23]
  IC50: > 100 µM
[24]
  IC50: > 100 µM
[25]
  IC50: > 100 µM
[26]
  Activity: inactive
[27]
  Activity: inactive
[28]
  Activity: inactive
[29]
  Activity: inactive
[30]
  Activity: inactive
[31]
  Activity: inactive
[32]
  Activity: inactive
[33]
  Activity: inactive
[34]
  Activity: inactive
[35]
  Activity: inactive
[36]
  Activity: inactive
[37]
  Activity: inactive
[38]
  Activity: Active
[39]
  Activity: Active
[40]
  Activity: Active
[41]
  Activity: Active
[42]
  Activity: Active
[43]
  Activity: Not Active
[44]
  Activity: Not Active
[45]
  Activity: Not Active
[46]
  Activity: Not Active
[47]
  Activity: Not Active
[48]
  Activity: inactive
[49]
  Activity: Active
[50]
  Activity: Active

## O=C(N/N=C/c1cc([N+](=O)[O-])ccc1O)c1ccc2c3c(ccc2c1)N1Cc2c(ccc4cc(C(=O)N/N=C/c5cc([N+](=O)[O-])ccc5O)ccc24)N(C3)C1
[1]
  Activity: Active
[2]
  Activity: Active
[3]
  Activity: Active
[4]
  Ratio IC50: 0.9
[5]
  Ratio IC50: 0.9
[6]
  Ratio IC50: 0.9
[7]
  Ratio IC50: 0.9
[8]
  Ratio IC50: 0.9
[9]
  Ratio IC50: 0.9
[10]
  Ratio IC50: 0.9
[11]
  Ratio IC50: 0.9
[12]
  Ratio IC50: 0.9
[13]
  Ratio IC50: 0.9
[14]
  Ratio IC50: 0.9
[15]
  Ratio IC50: 0.9
[16]
  Ratio IC50: 0.9
[17]
  IC50: > 100 µM
[18]
  IC50: > 100 µM
[19]
  IC50: > 100 µM
[20]
  IC50: > 100 µM
[21]
  IC50: > 100 µM
[22]
  IC50: > 100 µM
[23]
  IC50: > 100 µM
[24]
  IC50: > 100 µM
[25]
  IC50: 88.8 µM
[26]
  Activity: inactive
[27]
  Activity: inactive
[28]
  Activity: inactive
[29]
  Activity: inactive
[30]
  Activity: inactive
[31]
  Activity: inactive
[32]
  Activity: inactive
[33]
  Activity: inactive
[34]
  Activity: inactive
[35]
  Activity: inactive
[36]
  Activity: inactive
[37]
  Activity: inactive
[38]
  Activity: Active
[39]
  Activity: Active
[40]
  Activity: Active
[41]
  Activity: Active
[42]
  Activity: Active
[43]
  Activity: Not Active
[44]
  Activity: Not Active
[45]
  Activity: Not Active
[46]
  Activity: Not Active
[47]
  Activity: Not Active
[48]
  Activity: inactive
[49]
  Activity: Active
[50]
  Activity: Active
